# RAD52 anneal inh = inhibitors of human RAD52 DNA annealing. inhibition, % at 18.7 µM. hit rate 0.46% among 360,000. AID 651710. recombinant RAD52 DNA annealing, FRET fluorescence;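 active = every replicate showing at least 50% inhibition; inconclusive = mean inhibition at least 50% but not in every replicate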
# RAD54 inh = RAD54 (human) branch migration inhibition; Q92698; RAD54 Holliday junction branch migration, FAM/BHQ fluorescence; inhibition, % at 10.4 µM; hit rate 0.14% among 360,000; AID 602329;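 active = mean normalized replicate activity at least 40 and at least half of replicates scoring 40 or more; inconclusive = only one of the two criteria met; inactive = mean below 40 and under half of replicates reaching 40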;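 note: 0% = median of neutral control wells and 100% = median of positive control wells; inhibitors cause a drop in the FAM fluorescence signal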
# GSIS activator = GLuc luminescence reporter in INS-1E cells, primary screen for activators of glucose-dependent secretion of insulin; activation, % at 16.6 µM; INS-1E GLuc reporter insulin secretion, 2-3 h; hit rate 0.61% among 370,000;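 active = lowest replicate activation of at least 40%, so every replicate reaches that level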;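 note: 0% = median of neutral control wells and 100% = median of IBMX positive control wells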
# MLL AF4-AF9 inh = blocks AF4 peptide binding to human AF9 | P42568 | AlphaScreen, biotin-AF4 peptide binding to FLAG-AF9 | inhibition, % at 10 µM | hit rate 0.47% among 350,000;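 active = every replicate reaching a set inhibition limit, whatever the replicate mean, cut at about 25% in these data; inconclusive = mean inhibition reaches that limit but some replicates miss it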;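 note: 0% = plate neutral control median and 100% = total signal loss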
# E-sel inducer = induces E-selectin expression in human endothelial cells. AID 686992. P16581. activation, % at 7.58 µM. HUVEC E-selectin immunofluorescence imaging; normalized: neutral wells 0, TNF-alpha wells 100. hit rate 0.37% among 260,000;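 active = mean E-selectin-positive cell signal at least 10% of the positive control, reached in at least 60% of replicates, without over 20% cell loss; inconclusive = no rule given, readout overlaps actives, possibly toxicity-flagged; inactive = the rest, including those meeting only one limit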
# Target sequence (P16581 whole entry, looked up): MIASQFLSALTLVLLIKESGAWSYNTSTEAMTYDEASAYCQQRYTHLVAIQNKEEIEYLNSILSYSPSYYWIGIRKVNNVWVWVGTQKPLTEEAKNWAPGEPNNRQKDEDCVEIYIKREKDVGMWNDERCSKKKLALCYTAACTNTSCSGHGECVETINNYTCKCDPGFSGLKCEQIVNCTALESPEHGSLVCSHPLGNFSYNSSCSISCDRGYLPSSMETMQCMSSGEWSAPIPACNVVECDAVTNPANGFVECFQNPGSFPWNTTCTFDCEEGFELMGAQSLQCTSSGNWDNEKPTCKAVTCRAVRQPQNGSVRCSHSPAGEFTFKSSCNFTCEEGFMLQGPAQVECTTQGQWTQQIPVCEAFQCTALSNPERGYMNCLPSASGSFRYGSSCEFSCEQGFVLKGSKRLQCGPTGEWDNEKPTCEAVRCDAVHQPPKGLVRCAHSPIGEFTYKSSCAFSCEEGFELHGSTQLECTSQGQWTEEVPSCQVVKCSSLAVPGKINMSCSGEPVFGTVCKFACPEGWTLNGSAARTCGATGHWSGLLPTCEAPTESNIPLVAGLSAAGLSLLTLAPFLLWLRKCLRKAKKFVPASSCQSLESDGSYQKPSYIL
#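 Test system: HUVEC; input: 3,000 HUVEC/well; measured by: immunofluorescence imaging; read-out: % PE-positive cells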
# Ecoli rRNA inh = selective bacterial rRNA inhibition in E. coli. E. coli WT GFP vs humanized-ribosome RFP mutants, fluorescence, 24 h; active compounds read low; DMSO median 0, no signal -100. GFP signal change (wild-type ribosome), % (no concentration beside the values). hit rate 1.6% among 350,000;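 active = significant combined selectivity score with lowered wild-type GFP, culture density cut under 30%, mutant RFP and density less affected; inactive = any of these conditions unmet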
# Alpha interfer = interferes with the AlphaScreen assay signal. shares compounds with MLL AF4-AF9 inh. hit rate 45% among 530. AlphaScreen interference counter-screen, signal luminescence. AC50, µM (titrated, usually from 12 µM), for inactives: top-dose activity change, negative = inhibition. AID 720494; cut-off not given, nearly all actives have AC50 up to about 14 µM
# Numbers without * were called inactive; u = inconclusive; x = no result shown. Most compounds without a hit are left out; they make up all but 2.6% or so of the library.
SMILES,RAD52 anneal inh,RAD54 inh,GSIS activator,MLL AF4-AF9 inh,E-sel inducer,Ecoli rRNA inh,Alpha interfer
O=S(=O)(N[C@H]1CC[C@@H](CCn2cc(-c3ccccc3F)nn2)O[C@H]1CO)c1ccc(F)cc1,7,x,-16,-2,0,-6,x
CN(C)c1ccc(C=c2c3ccccc3n3c2c2ccccc2[n+]3C)cc1,45,x,x,51*,x,x,3.5µM*
CC1NC(=O)NC1CCCCCC(=O)Nc1ccc(F)c(Cl)c1 (stereo unspecified),-20,x,-6,93*,2,-18,0.6µM*
C/C(=N\Nc1nc2ccccc2[nH]1)c1ccc2c(c1)OCO2,-12,22,-3,33*,x,-64,-34%
COc1ccc(C)cc1Nc1n[n+](-c2ccccc2)c(-c2c(Cl)cccc2Cl)s1,16,x,-41,45*,x,-56,-20%
C[C@@H]1CN([C@H](C)CO)C(=O)c2cc(NC(=O)C3CCCCC3)ccc2O[C@@H](C)CCCCO[C@@H]1CN(C)C(=O)Nc1ccccc1,-5,6,0,4,0,-1,x
O=C(N[C@@H]1CC[C@@H](CC(=O)N2CCOCC2)O[C@@H]1CO)c1ccccn1,4,3,9,0,0,-1,x
COc1ccccc1NC(=O)N1CC(=O)N2[C@@H](CO)[C@@H](c3ccc(C#CCC(C)C)cc3)[C@@H]2C1,x,x,-2,x,x,-14,x
Nc1ccc(O)c2c1C(=O)c1ccccc1C2=O,-16,12,x,38*,x,-1,-31%
C[C@@H]1CCCCO[C@@H](CN(C)S(=O)(=O)c2cccs2)[C@@H](C)CN([C@@H](C)CO)C(=O)c2cc(NC(=O)c3ccncc3)ccc2O1,-25,-5,5,0,x,0,x
C[C@H]1CN([C@@H](C)CO)C(=O)c2ccccc2-c2ccccc2CO[C@@H]1CN(C)C(=O)Nc1ccc(F)cc1,x,x,-22,x,x,-4,x
Cc1ccc(S(=O)(=O)CCCS(=O)(=O)c2ccc(C)cc2)cc1,x,15,x,x,x,x,x
COc1ccc(S(=O)(=O)Nc2ccc3c(c2)C(=O)N([C@H](C)CO)C[C@H](C)[C@H](CN(C)C(=O)Nc2c(C)noc2C)OCCCC[C@@H](C)O3)cc1,-1,0,1,-1,1,1,x
O=C(C[n+]1cc(-c2ccc(Cl)cc2)n2c1CCC2)N1c2ccccc2Sc2ccccc21,x,14,0,x,1,x,x
COc1ccccc1NC(=O)N1C[C@@H]2[C@H](c3ccccc31)[C@H](CO)N2Cc1ccccc1F,-25,2,1,2,0,-7,x
COc1ccc(NCc2nn(CC(=O)c3ccc(Br)cc3)c3[n+]2CCCCC3)cc1,5,x,-8,30*,0,-16,-43%
CCOc1cc(N2CCOCC2)c(OCC)cc1NC(=O)c1ccc2ccccc2n1,-28,x,14,38*,x,8,-31%
Nc1[nH]n(-c2ccccc2)c(=O)c1N=Nc1ccc2c(c1)OCCO2,-5,7,12,39*,x,-16,-22%
CC1(C)C(=O)N(c2ccccc2Cl)C(=O)c2ccccc21,-8,15,-28,1,1,-3,x
C[C@@H]1CN([C@@H](C)CO)C(=O)c2cc(NC(=O)Nc3ccc4c(c3)OCO4)ccc2O[C@@H]1CN(C)C(=O)Nc1ccc(F)cc1,x,-1,-1,x,-3,2,x
COc1ccc(S(=O)(=O)N(C)C[C@H]2OCCCC[C@H](C)Oc3ccc(NC(=O)C4CCCCC4)cc3C(=O)N([C@H](C)CO)C[C@H]2C)cc1,-7,5,0,-3,0,0,x
C[C@@H]1CN([C@H](C)CO)S(=O)(=O)c2ccc(C3=CCCCC3)cc2O[C@H]1CN(C)Cc1cncnc1,15,5,-7,0,0,-5,x
Fc1ccc(-[n+]2nc(Nc3ccccc3)sc2-c2c(Cl)cccc2Cl)cc1,3,2,-44,34*,x,-41,-27%
Cc1csc(N/N=C/c2ccc([N+](=O)[O-])cc2)n1,-3,-1,-3,2,x,6,x
COc1ccc2ccccc2c1-c1sc(Nc2ccccc2)n[n+]1-c1ccc(F)cc1,33,-2,-47,43*,x,-58,-27%
SMILES,RAD52 anneal inh,RAD54 inh,GSIS activator,MLL AF4-AF9 inh,E-sel inducer,Ecoli rRNA inh,Alpha interfer
c1cc2c3c(cccc3c1)NC(c1ccc3c(c1)OCO3)N2,-12,6,16,34*,0,-17,0%
Cc1cc(C)nc(N/N=C/C2=C(N3CCOCC3)C(=C\c3ccc(Cl)cc3)/CC2)n1,x,x,-11,x,x,x,x
O=C(C[C@H]1CC[C@@H]2[C@H](COC[C@@H](O)CN2S(=O)(=O)c2ccccc2)O1)NCC1CCCCC1,94*,-3,x,39*,x,x,-18%
CO[C@H]1CN(C)C(=O)c2cc(NS(=O)(=O)c3cccc(F)c3)ccc2OC[C@@H](C)N(Cc2cc(F)ccc2F)C[C@@H]1C,-8,-3,-12,0,0,1,x
Cc1ccc(C)c(S(=O)(=O)N2CCN(Cc3ccc(O)c4ncccc34)CC2)c1,-13,x,0,82*,x,-58,-31%
CCc1cccc(NC(=O)CCCCCC2NC(=O)NC2C)c1 (stereo unspecified),-9,x,4,95*,3,7,0.29µM*
CO[C@H]1CN(C)C(=O)c2ccc(NC(=O)C3CCOCC3)cc2OC[C@H](C)N(Cc2cccnc2)C[C@H]1C,-1,6,-5,0,1,-2,x
COCCCNCC(O)COc1cccc2[nH]c(C)cc12 (stereo unspecified),27,x,6,52*,x,18,-22%
Cc1oc(-c2cccc3ccccc23)nc1CN1CCN(c2ncnc3ccccc23)CC1,-29,x,x,22,-1,-54,-10%
Cn1ccc2c(/C=C/c3ccc(F)cc3)cc3c(c21)C1CCC3C1 (stereo unspecified),-13,2,12,44*,-1,2,9%
Cc1cc(C)cc(NC(=O)Nc2ccc3c(c2)N(C)C(=O)CS3)c1,-115,-8,-18,-2,x,-2,x
Cc1cc(/C=N/n2c(COc3ccccc3C)nc3ccccc3c2=O)c(O)c([N+](=O)[O-])c1,-3,x,3,32*,x,1,4%
Cc1nn(-c2ccccc2)c2nc(C(F)(F)F)[nH]c(=O)c12,-3,x,-16,-5,x,-15,x
CCCCCN1CN(S(=O)(=O)c2cccs2)c2nc3ccccc3nc21,-16,x,-45,7,5,-30,x
